PMC5485419 (Theranostics, 2017)
≈ marks a conversion by molar mass, not a printed value.

Assays:
FLS cells = assay: Apoptosis detection in FLS cells; type: cell-based, rat; details: all at 0.4 mg/ml Ket, 48 h, versus untreated groups
In short: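 FLS cells were taken from arthritis-affected rat joints and grown in MEM with 10 % fetal calf serum at 37 °C under 5 % CO2. Cells were seeded at 1 × 10^6 per well, grown overnight, and exposed to the test compound (0.016-0.71 mg/ml) for 48 h. They were then trypsinised, washed, and resuspended at ∼1×10^6 cells/mL in annexin-binding buffer. Alexa Fluor 488 annexin V and PI were added for 15 min at room temperature before immediate flow cytometry.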

COX-1 (ovine) = target: T1, COX-1 (ovine) (Ovis aries, UniProt P05979); assay: COX Fluorescent Inhibitor Screening Assay, COX-1; type: biochemical
T1 sequence (P05979 25-600): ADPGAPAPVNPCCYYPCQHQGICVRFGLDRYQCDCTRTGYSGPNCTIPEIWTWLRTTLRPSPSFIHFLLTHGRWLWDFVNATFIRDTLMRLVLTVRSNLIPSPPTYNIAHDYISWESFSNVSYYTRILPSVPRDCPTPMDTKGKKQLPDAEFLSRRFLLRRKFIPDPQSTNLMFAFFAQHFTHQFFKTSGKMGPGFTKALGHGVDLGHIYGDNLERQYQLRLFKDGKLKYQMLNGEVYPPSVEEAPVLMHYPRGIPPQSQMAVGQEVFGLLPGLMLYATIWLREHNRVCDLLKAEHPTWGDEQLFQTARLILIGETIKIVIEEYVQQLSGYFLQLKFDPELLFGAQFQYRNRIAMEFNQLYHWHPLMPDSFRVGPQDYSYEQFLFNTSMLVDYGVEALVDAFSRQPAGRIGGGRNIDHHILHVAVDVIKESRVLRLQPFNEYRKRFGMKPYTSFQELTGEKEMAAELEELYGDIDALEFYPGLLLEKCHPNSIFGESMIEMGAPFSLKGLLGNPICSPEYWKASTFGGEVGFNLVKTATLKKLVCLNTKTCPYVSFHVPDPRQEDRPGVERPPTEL
In short: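 The kit's peroxidase read-out was used: PGG2 converts ADHP to resorufin, read at excitation 530-540 nm and emission 585-595 nm. Ovine COX-1 was mixed with inhibitor, heme, fluorometric substrate and assay buffer. Arachidonic acid started the reaction, and plates were read exactly 2 min later at room temperature. No-enzyme blanks and no-inhibitor controls were included, and each compound was run in triplicate.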

In vitro release profile = type: physicochemical; details: non-gelled solution controls, 37 °C, PBS pH 7.4, dialysis bags
In short: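 Samples of 200 μL at 4 mg/ml (gels, non-gelled conjugate solutions and parent drug) were dialysed (MWCO 800-1000) against PBS pH 7.4 at 37 °C. The 200 μL release medium was sampled and refreshed at set times. Released conjugate was quantified by C18 HPLC (30 °C; acetonitrile/0.1 % TFA gradient; 1.0 mL/min) at 260 nm.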

[1] = In vitro FLS cell toxicity assay; type: cell-based; details: Sprague Dawley, rat
In short: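 FLS cells from adjuvant-arthritic rat joints, in MEM with 10 % fetal calf serum at 37 °C and 5 % CO2, were seeded at 1.0×10^5/well and grown overnight. Cells were treated with six concentrations for 48 h, then given 20 µl MTT (5 mg/ml) for 4 h. Formazan was dissolved in DMSO and A490 read. Viability is relative to untreated cells, in triplicate; IC50 was read from the curves.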

[2] = tested on: IL-1 and TNFα production by FLS cells; assay: Determination of IL-1 and TNF-α in FLS cell supernatants; type: cell-based, rat; details: 0.355 mg/ml, 48 h, compared with the untreated control group
In short: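 Rat FLS cells, isolated from synovial tissue of adjuvant-arthritic rats, were seeded at 1×10^5/well in MEM with 10 % fetal calf serum (37 °C, 5 % CO2) and grown overnight. They were then exposed to test compound at 0.355 mg/ml for 48 h. Supernatant cytokines were measured by ELISA against untreated cells, in triplicate (n = 3), with one-way ANOVA.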

IC50 (COX-1 (ovine)): 5.1 µM
Time of drug release from solution (In vitro release profile): within a few hours
SMILES: C[C@H](C(=O)O)c1cccc(C(=O)c2ccccc2)c1 [(S)-Ket, (S)-Ketoprofen]
Extent of apoptosis in FLS cells (FLS cells): greater degree of cell death than untreated groups
IC50 at 48 h [1]: 159 µg/mL (≈ 625 µM)
IL-1 production by FLS cells [2]: trace amounts
TNFα production by FLS cells [2]: comparatively lower amount
